Test [1] can be described thus: inhibitors of TNFa-induced NFkB p65 translocation, primary screen, imaging, HUVEC, MLSMR starter and 10KST1 sets (AID 438;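 active = inhibition above 20% together with a positive visual image hit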;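 also: compound added about 3h40 before a 20 min TNFalpha stimulation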;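 as to inhibition: signal is the nuclear over cytoplasmic p65 intensity ratio per well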). To be noted: HUVEC TNFa-induced p65 nuclear translocation; cell count: measured here: nuclei count (cytotoxicity indicator), at 2.08 µM; inhibition: at 2 µM, stronger effect = higher value, 0% TNFa-plus-vehicle, 100% no-TNFa wells.
A short description of test [2]: endothelial E-selectin expression blockers – imaging, HUVEC, immunofluorescence, MLSMR starter and 10KST1 sets, primary screen (AID 487;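 active = visually confirmed hit in the image check and inhibition above 20%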;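 as to inhibition: signal is fraction of cell area covered by stained E-selectin grains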;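 as to nuclei count: 100% = median nuclei count of all wells on the same plate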). To be noted: HUVEC TNFalpha-induced E-selectin immunofluorescence imaging, at 2 µM; inhibition: stronger effect = higher value; nuclei count: measured here: cell number, toxicity.
Test [3] can be described thus: Primary imaging screen for DUSP6 inhibitors that restore phospho-Erk in transfected HeLa cells, chemical complementation (AID 609).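 As to inhibition: phospho-Erk level distribution per well compared with pooled transfected vehicle control wells.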 The following applies: HeLa MKP-3 transfected, phospho-Erk imaging KS statistic, at 10 µM, cells stimulated with TPA for 15 min.
The target of test [4] is Dual specificity protein phosphatase 6 (Homo sapiens) (UniProt Q16828). The test is described as above. The following applies: HeLa MKP-3 transfected, phospho-Erk imaging KS statistic; at 10 µM; stronger effect = higher value; cells stimulated with TPA for 15 min.
Test [5] has as its target Voltage-gated potassium channel subunit beta-2 (Rattus norvegicus) (UniProt P62483). Kind of test: inhibitors of rat Kvbeta2 reductase activity – biochemical, NADPH fluorescence, primary screen (AID 622;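 active = fluorescence slope higher than the sample average by over 3 SD, cut at about -0.22 in these data, passing the limit was not always enough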;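 also: slope of raw intensity against log time taken from 70 to 1610 s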). To be noted: recombinant KvBeta, 4-cyanobenzaldehyde reduction, at 10 µM, stronger effect = higher value.
Test [6] shares this target. The test is described as follows: enhancers of rat Kvbeta2 NADPH turnover – biochemical, NADPH fluorescence, primary screen (AID 623;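 active = NADPH fluorescence slope more negative than the mean of all samples by about 3 SD, 99.7% confidence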;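 also: fluorescence intensity change per second fitted from 20 to 320 s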). To be noted: Recombinant KvBeta, NADPH fluorescence decrease slope, 10 min; at 10 µM; stronger effect = lower value.
Test [7] addresses Alpha-2C adrenergic receptor (Homo sapiens) (UniProt P18825). Kind of test: compounds altering alpha2C-coupled GIRK flux – cell-based, HEK293 alpha2C/GIRK1/2, thallium flux, primary screen (AID 624;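 active = fluorescence slope after compound addition differing from the mean of all screened samples at 99.7% confidence, in either direction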;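 also: slope of fluorescence ratio to pre-addition baseline per second over 15 to 24 s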). The following applies: thallium flux BTC fluorescence, at 10 µM, actives lie on both sides.
Test [8] in a line: inhibitors of larval lipid processing in zebrafish, primary screen, whole organism, PED6 fluorescence, gall bladder and intestine (AID 686;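 active = a full or partial loss of lipid-probe fluorescence in the fish gall bladder, intestine or both, judged by eye; inactive = no fluorescence loss, or compound toxic to the fish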;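 also: larvae 5 to 7 days old with five fish per well; signal comes from phospholipase A2 cleavage of quenched PED6 carried via bile; overnight exposure to compound and PED6 before scoring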). To be noted: Zebrafish larvae PED6 lipid processing, fluorescence scoring; screened at 20 µM (by protocol). The gist of the method:
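Test system – live zebrafish larvae aged 5-7 days, whole organism · Buffer or medium – E3 fish medium · Reagent – quenched phospholipase substrate PED6, 100 nM final, ingested by larvae · Doses – 20 µM single dose · Incubation – overnight compound and PED6 incubation · Technique – visual fluorescence microscopy scoring of gall bladder, gut · Read-out basis – visual per-well fluorescence inhibition score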

A short description of test [9]: loss of swimming-algae plug formation – whole organism, Chlamydomonas reinhardtii, WT vs cilia-less mutant, absorbance, 96-well, primary screen (AID 463189;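 active = inhibition at or above 50% relative to wild type and mutant plate controls; inactive = inhibition below 50%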;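 also: 0% = wild type cc124 cells in DMSO and 100% = ciliumless bld1 mutant cells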). To be noted: Chlamydomonas reinhardtii gravitaxis, OD600 absorbance, 2 days; at 10 µM; stronger effect = higher value.
Setting [10] is: measured here: cell density z-score.
[11] abbreviates: measured here: nuclear c-Myc green intensity z-score.
[12] abbreviates: measured here: nuclear pErk red intensity z-score, stronger effect = higher value.

Structures are written as SMILES. Active and inactive are the calls of the source.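 The calls were made as follows, unless noted: active = compounds giving at least 50% inhibition in the cell-based MKP-3 phosphatase rescue imaging test; inactive = the rest.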

Chain of Voltage-gated potassium channel subunit beta-2 (Rattus norvegicus) (P62483 whole entry, looked up): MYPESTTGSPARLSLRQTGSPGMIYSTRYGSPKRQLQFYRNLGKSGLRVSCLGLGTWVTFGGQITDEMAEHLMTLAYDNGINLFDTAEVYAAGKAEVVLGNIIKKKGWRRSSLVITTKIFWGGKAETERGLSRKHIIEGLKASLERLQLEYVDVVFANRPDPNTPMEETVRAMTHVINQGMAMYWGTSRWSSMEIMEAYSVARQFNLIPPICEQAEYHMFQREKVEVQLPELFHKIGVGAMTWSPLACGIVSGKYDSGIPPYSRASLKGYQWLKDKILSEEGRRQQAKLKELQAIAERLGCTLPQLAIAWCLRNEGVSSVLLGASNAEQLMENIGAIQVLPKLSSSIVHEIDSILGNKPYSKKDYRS
Chain of Alpha-2C adrenergic receptor (Homo sapiens) (P18825 whole entry, looked up): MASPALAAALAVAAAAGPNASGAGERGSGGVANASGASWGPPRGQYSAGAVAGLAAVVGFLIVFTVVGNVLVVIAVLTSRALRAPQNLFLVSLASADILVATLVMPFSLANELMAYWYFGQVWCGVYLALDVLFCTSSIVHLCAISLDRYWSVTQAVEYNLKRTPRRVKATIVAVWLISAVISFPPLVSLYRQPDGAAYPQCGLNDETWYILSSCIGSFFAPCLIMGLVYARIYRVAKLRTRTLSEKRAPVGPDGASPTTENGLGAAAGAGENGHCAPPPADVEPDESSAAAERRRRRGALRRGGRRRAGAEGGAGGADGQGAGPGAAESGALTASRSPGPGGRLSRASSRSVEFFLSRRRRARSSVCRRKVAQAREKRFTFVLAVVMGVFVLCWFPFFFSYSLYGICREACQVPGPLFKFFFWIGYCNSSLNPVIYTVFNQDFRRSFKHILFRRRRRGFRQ
Chain of Dual specificity protein phosphatase 6 (Homo sapiens) (Q16828 whole entry, looked up): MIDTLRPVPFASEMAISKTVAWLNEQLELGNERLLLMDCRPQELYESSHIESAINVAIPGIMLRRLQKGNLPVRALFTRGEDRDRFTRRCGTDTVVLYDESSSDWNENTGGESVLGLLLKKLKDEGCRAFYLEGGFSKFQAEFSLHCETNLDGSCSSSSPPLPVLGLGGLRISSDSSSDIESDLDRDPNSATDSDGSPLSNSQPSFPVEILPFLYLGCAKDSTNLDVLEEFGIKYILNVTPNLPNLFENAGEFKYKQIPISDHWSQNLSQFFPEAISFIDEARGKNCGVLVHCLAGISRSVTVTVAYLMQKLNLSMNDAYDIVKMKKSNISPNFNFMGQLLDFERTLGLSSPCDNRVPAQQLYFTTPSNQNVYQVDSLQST

What is called inhibition is the change of the read-out against control, counted positive when it falls. As for `COc1ccc(C(=O)N/C(N)=N/c2nc3ccccc3o2)cc1`, in test [1], the cell count was 557. The inhibition in test [1] was -12.2% (inactive); in test [2], -140% (inactive); in [4], -3.97% (inactive); in test [9], 14.5% (inactive). This molecule also returned a nuclei count in [2] of 137%. For the same molecule, the z-score in test [3] (setting [10]) turned out to be 0.0574; in test [3] (setting [11]) it was 0.314; in [3] (setting [12]), 0.889. For the same molecule, in test [5], the fluorescence slope is -0.499 (inactive). Further, the NADPH fluorescence slope in [6] is -3.2e-05 (inactive). In test [7], the slope is 0.0048 (inactive). Besides, the result in test [8] was inactive.

As to `COC(=O)COn1c(SCC(=O)OC)nc2ccccc2c1=O`, in [1], the cell count is 300. The inhibition in test [1] was -3.5% (inactive); in test [2], -6.8% (inactive); in test [4] it was -8.59% (inactive); in [9] it was -12.1% (inactive). The same molecule registered a nuclei count in [2] of 89.2%. Moreover, the z-score was -1.82 in test [3] (setting [10]), 0.261 in [3] (setting [11]) and 0.27 in test [3] (setting [12]). Besides, the fluorescence slope in [5] is -0.442 (inactive). For the same molecule, the NADPH fluorescence slope in [6] was -0.000116 (inactive). Also, the slope in [7] was 0.00782 (inactive). For the same molecule, in test [8], the call was inactive.

`COc1cccc(-c2nc(N3CC(C)CC(C)C3)c3ccccc3n2)c1O` (stereo unspecified): the cell count in test [1] was 535. In addition, the inhibition in test [1] was -11.7% (inactive); in test [2], -37.3% (inactive); in test [4], -5.26% (inactive); in [9], 0.389% (inactive). The same molecule yielded a nuclei count in test [2] of 180%. The z-score in test [3] (setting [10]) is -0.935; in test [3] (setting [11]) it was 0.42; in test [3] (setting [12]), 2.09. In addition, the fluorescence slope in test [5] is -0.393 (inactive). Further, the NADPH fluorescence slope in test [6] was -2.4e-05 (inactive). For the same molecule, the slope in test [7] was 0.00414 (inactive). For the same molecule, in test [8], the outcome was inactive.

As to `CC(C)CC(=O)Nc1ncnc2c1C(=O)CC(C)(C)C2`, in [1], the cell count is 635. Moreover, the inhibition in [1] was -9.9% (inactive); in test [2], 35.4% (inactive); in [4] it was 1.12% (inactive); in [9], -3.52% (inactive). The molecule also registered a nuclei count in test [2] of 167%. The z-score in test [3] (setting [10]) is 0.463; in test [3] (setting [11]) it was -0.408; in [3] (setting [12]) it was 0.517. For the same molecule, the fluorescence slope in test [5] was -0.413 (inactive). Further, the NADPH fluorescence slope in test [6] was -5.4e-05 (inactive). For the same molecule, in test [7], the slope is 0.00518 (inactive). Besides, the outcome in [8] was inactive.

Take `NS(=O)(=O)c1ccc(-c2ccc(C=NC3CCS(=O)(=O)C3)o2)cc1` (stereo unspecified): in test [1], the cell count was 576. Besides, the inhibition in test [1] is 0.1% (inactive); in [2], -53.9% (inactive); in test [4] it was -4.7% (inactive); in test [9], -10.3% (inactive). In [2], this molecule registered a nuclei count of 94%. In addition, the z-score was -1.97 in test [3] (setting [10]), 0.0247 in [3] (setting [11]) and 1.53 in test [3] (setting [12]). In addition, the fluorescence slope in test [5] was -0.59 (inactive). In test [6], the NADPH fluorescence slope is -5.6e-05 (inactive). For the same molecule, the slope in [7] was 0.00467 (inactive). For the same molecule, the result in [8] was inactive.

Turning to `COc1ccccc1N1CCN(CCCCOc2ccc(F)cc2)CC1`, in test [1], the cell count was found to be 461. Moreover, the inhibition is -6.8% (inactive) in [1], -62.1% (inactive) in test [2], 26.6% (inactive) in test [4] and 9.82% (inactive) in test [9]. The molecule also returned a nuclei count in test [2] of 116%. The z-score in [3] (setting [10]) is 1.12; in [3] (setting [11]), -0.735; in test [3] (setting [12]), -0.613. For the same molecule, in test [5], the fluorescence slope is -0.52 (inactive). The NADPH fluorescence slope in test [6] is -3.7e-05 (inactive). Moreover, in test [7], the slope was 0.00493 (inactive). The call in test [8] was inactive.

Consider `O=C(O)C1CSCN1S(=O)(=O)c1cccc2nsnc12` (stereo unspecified), for which the cell count in test [1] turned out to be 539. The inhibition was -8.4% (inactive) in test [1], -34% (inactive) in [2], -11.5% (inactive) in [4] and -1.08% (inactive) in test [9]. The nuclei count in test [2] was 120%. Further, the z-score in test [3] (setting [10]) is -0.369; in [3] (setting [11]), 1.2; in [3] (setting [12]), -0.893. Besides, the fluorescence slope in [5] was -0.496 (inactive). Further, in test [6], the NADPH fluorescence slope is -5.5e-05 (inactive). Besides, the slope in test [7] is 0.00516 (inactive). Further, in test [8], the result was inactive.

Source of the values: PubChem BioAssay.
